CCR6 antagonist: CCR6 (human) receptor antagonism; P51684; CHO-K1 CCR6 PathHunter beta-arrestin, luminescence, CCL20-stimulated; inhibition, % at 20 µM; actives 0.49% (n = 340,000); AID 493098;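 active = compounds whose inhibition of the agonist-driven luminescence signal at 20 µM reaches about 50%, limit read from the data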;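 note: cells stimulated with CCL20 at 14 nM final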
EBI2 antag: blocks human EBI2 receptor beta-arrestin signaling; P32249; inhibition, % at 5 µM; EBI2 beta-arrestin recruitment, luminescence, 7a,25-OHC stimulated; actives 0.81% (n = 360,000); AID 651636; in the data active = inhibition above about 38%;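 note: enzyme fragment complementation signal reports receptor beta-arrestin coupling in cells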
CXCR6 inh: CXCR6 (human) receptor inhibition; O00574; CHO-K1 PathHunter CXCR6 beta-arrestin, luminescence; inhibition, % at 20 µM; actives 0.36% (n = 360,000); AID 602244; in the data active = inhibition above about 34%, passing the limit was not always enough;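 note: antagonist mode with CXCL16 agonist at 10 nM final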
Target sequence (O00574 whole entry, looked up): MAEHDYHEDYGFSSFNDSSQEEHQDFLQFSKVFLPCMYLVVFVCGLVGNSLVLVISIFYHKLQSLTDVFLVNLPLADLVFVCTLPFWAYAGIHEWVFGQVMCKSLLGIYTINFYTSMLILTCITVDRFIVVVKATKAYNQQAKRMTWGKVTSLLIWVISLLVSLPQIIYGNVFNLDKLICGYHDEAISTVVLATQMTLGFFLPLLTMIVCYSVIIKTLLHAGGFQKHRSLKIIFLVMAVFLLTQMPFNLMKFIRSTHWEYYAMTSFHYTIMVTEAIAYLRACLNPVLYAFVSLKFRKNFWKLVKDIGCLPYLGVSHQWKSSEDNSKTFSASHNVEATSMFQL
APJ agonist: activates the human apelin receptor APJ; actives 0.11% (n = 330,000); CHO-K1 APJ PathHunter beta-arrestin, luminescence; 0% DMSO wells, 100% apelin; activation, % at 20 µM;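 active = activation more than six SD over the plate average, tested at 20 µM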
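Test system: CHO-K1 APJ beta-arrestin complementation cell line. Amount: cell density 1000 per well. Controls: DMSO negative, 10 nM Apelin-13 positive. Signal: luminescent beta-gal fragment complementation, chemiluminescent substrate. Read-out basis: agonist-driven arrestin binding to APJ. Timing: compound stimulation 90 min at 25 °C, detection 60 min.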
APJ antag: blocks the human apelin receptor APJ | P35414 | CHO-K1 APJ beta-arrestin complementation, luminescence | inhibition, % at 20 µM | actives 0.32% (n = 330,000) | AID 2521;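 active = inhibition above about 40% at 20 µM, limit read from the data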;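 note: cells challenged with 10 nM apelin-13 agonist together with compound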
FXN GAA850 act: frataxin GAA850 promoter activation; HEK293 lucGAA850 FXN promoter luciferase reporter, 24 h; percent of 10 µM SAHA response; actives 0.56% (n = 360,000); activation, % at 6 µM;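 active = activation above the average of all compounds screened plus 3 SD, cutoff fixed separately per campaign, cut at about 7.5% in these data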
EBI2 antag conf: EBI2 (human) antagonism, single concentration confirmation; shares compounds with EBI2 antag; EBI2 beta-arrestin luminescence, 7a,25-OHC antagonism; inhibition, % at 5 µM; actives 29% (n = 2,400);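 active = inhibition of at least 50%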
EBI2 ag: activates EBI2, counter-screen for EBI2 antagonists | EBI2-expressing cells, agonist mode, luminescence, 60 min; 0% vehicle, 100% 7α,25-dihydroxycholesterol control | 2,400 tested, under 10 active | activation, % at 5 µM | shares compounds with EBI2 antag;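 active = activation of at least 50%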
bGal counter: inhibits E. coli beta-galactosidase, counter-screen for EBI2 antagonists; shares compounds with EBI2 antag; purified beta-galactosidase, luminescent Galacton Star, 15 min; inhibition, % at 5 µM; actives 1% (n = 2,400);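 active = replicate-average signal at least 3 plate SD below neutral wells, shown as high inhibition, flagging enzyme-inhibiting false positives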;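 note: higher means stronger loss of beta-gal luminescence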
A number is an active result; n = inactive; x = not tested or not shown. Only some compounds are listed: those with a hit (about 2% of all), similar ones and a draw of the others.

SMILES	CCR6 antagonist	EBI2 antag	CXCR6 inh	APJ agonist	APJ antag	FXN GAA850 act	EBI2 antag conf	EBI2 ag	bGal counter
CCOC(=O)C[C@@H]1OC[C@H](CO)N1S(=O)(=O)c1ccc(C)cc1	x	n	x	x	x	x	x	x	x
COc1cc2c3nnc(-c4ccc(F)cc4)c-3cn(Cc3ccc(F)cc3)c2cc1OC	n	n	n	n	n	n	x	x	x
COc1ccc(-c2cc(C(=O)N3CCN(S(=O)(=O)c4ccc(C)cc4)CC3)[nH]n2)cc1	n	53	n	n	n	n	n	n	n
COc1ccc(C(=O)N2CCN(S(=O)(=O)c3ccc(Br)cc3)CC2)cc1	n	52	n	n	n	n	n	n	n
CN(C)c1ccc(N=Nc2ccc(S(N)(=O)=O)cc2)cc1	n	n	n	n	n	n	x	x	x
Nc1cc(S(=O)(=O)O)cc2ccc(S(=O)(=O)O)cc12	n	n	n	x	x	n	x	x	x
Cc1ccc2nsnc2c1NC(=O)CCl	n	n	n	n	n	n	x	x	x
CN1CCN(C(=O)c2ccc(-n3cccc3)cc2)CC1	n	34.5	n	n	n	n	n	n	n
CCCCC[C@H](C)N1C[C@H](COCc2ccccc2)Oc2cc(N3CC[C@@H](N(C)C)C3)ccc2S1(=O)=O	x	n	n	x	x	x	x	x	x
O=C(/C=C/c1ccccc1)N1CCN(CC(O)COc2ccccc2)CC1 (centres undefined)	n	82.1	n	n	n	n	54.5	n	n
O=C(CN1C(=O)C2CC=CCC2C1=O)Nc1cc(C(F)(F)F)ccc1N1CCCC1 (centres undefined)	n	46.3	n	n	n	n	n	n	n
COc1ccccc1OC(=O)c1cc2ccccc2oc1=O	n	n	n	n	n	n	x	x	x
O=C(c1ccc(Cl)cc1)N1CCC(O)(CSc2ccccc2)CC1	n	67.8	n	n	n	n	71.0	n	n
Cc1cccc(OCc2nnc(SCC(=O)N3c4ccccc4CCc4ccccc43)o2)c1	n	52	n	n	n	n	n	n	n
FC(F)C(F)(F)Oc1cccc(Nc2nccn3c(-c4cccc5ccccc45)cnc23)c1	x	n	n	x	x	n	x	x	x

Bioassay records from PubChem.
